According to ChEMBL document CHEMBL3864121, “Development of ebsulfur analogues as potent antibacterials against methicillin-resistant Staphylococcus aureus” (Bioorg Med Chem, 2016):
Values after ≈ are worked out from the molar mass of the structure shown.

Assays:
Type in all cases: functional
[1] = system: Staphylococcus aureus; experiment: Antibacterial activity against methicillin-resistant Staphylococcus aureus USA100 measured after overnight incubation by broth double-dilution method
Summary of the method: (§1)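 MIC by broth double-dilution in liquid Mueller-Hinton medium. Values are reported in µg/mL.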

[2] = system: Staphylococcus aureus; experiment: Antibacterial activity against methicillin-resistant Staphylococcus aureus S17 measured after overnight incubation by broth double-dilution method; summary of the method: as §1
[3] = system: Enterococcus faecalis; experiment: Antibacterial activity against Enterococcus faecalis ATCC 29212 measured after overnight incubation by broth double-dilution method
Summary of the method: (§2)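 MIC by broth double-dilution in Mueller-Hinton medium. Re-testing at the time-kill inoculum used 1×10^6 CFU/mL.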

[4] = system: Staphylococcus epidermidis; experiment: Antibacterial activity against Staphylococcus epidermidis ATCC 35984 measured after overnight incubation by broth double-dilution method; conditions: RP62A; summary of the method: as §2
[5] = system: Staphylococcus aureus; experiment: Antibacterial activity against methicillin-sensitive Staphylococcus aureus ATCC 6538 measured after overnight incubation by broth double-dilution method; summary of the method: as §1
[6] = system: Staphylococcus aureus; experiment: Antibacterial activity against methicillin-resistant Staphylococcus aureus C2 measured after overnight incubation by broth double-dilution method; summary of the method: as §1
[7] = system: Staphylococcus aureus; experiment: Antibacterial activity against methicillin-resistant Staphylococcus aureus C7 measured after overnight incubation by broth double-dilution method; summary of the method: as §1
[8] = system: Staphylococcus aureus; experiment: Antibacterial activity against methicillin-resistant Staphylococcus aureus G12 measured after overnight incubation by broth double-dilution method; summary of the method: as §1
[9] = system: Staphylococcus aureus; experiment: Antibacterial activity against methicillin-resistant Staphylococcus aureus S14 measured after overnight incubation by broth double-dilution method; summary of the method: as §1
[10] = system: Staphylococcus aureus; experiment: Antibacterial activity against methicillin-resistant Staphylococcus aureus G6 measured after overnight incubation by broth double-dilution method; summary of the method: as §1
[11] = system: Staphylococcus aureus; experiment: Antibacterial activity against methicillin-resistant Staphylococcus aureus C14 measured after overnight incubation by broth double-dilution method; summary of the method: as §1
[12] = system: Staphylococcus aureus; experiment: Antibacterial activity against methicillin-resistant Staphylococcus aureus G14 measured after overnight incubation by broth double-dilution method; summary of the method: as §1
[13] = system: Staphylococcus aureus; experiment: Antibacterial activity against methicillin-resistant Staphylococcus aureus C16 measured after overnight incubation by broth double-dilution method; summary of the method: as §1
[14] = system: Enterococcus faecium; experiment: Antibacterial activity against Enterococcus faecium BM4105-RF measured after overnight incubation by broth double-dilution method; summary of the method: as §1
[15] = system: Staphylococcus aureus; experiment: Antibacterial activity against methicillin-resistant Staphylococcus aureus NRS77 measured after overnight incubation by broth double-dilution method; summary of the method: as §1
[16] = system: Staphylococcus aureus; experiment: Antibacterial activity against methicillin-resistant Staphylococcus aureus USA300 measured after overnight incubation by broth double-dilution method; summary of the method: as §1
[17] = system: Staphylococcus aureus; experiment: Antibacterial activity against methicillin-resistant Staphylococcus aureus G1 measured after overnight incubation by broth double-dilution method; summary of the method: as §1
[18] = system: Mycolicibacterium smegmatis; experiment: Antibacterial activity against Mycobacterium smegmatis MC2-155 measured after overnight incubation by broth double-dilution method; conditions: str. MC2 155; summary of the method: as §1
[19] = system: Staphylococcus aureus; experiment: Antibacterial activity against methicillin-resistant Staphylococcus aureus NRS51 measured after overnight incubation by broth double-dilution method; summary of the method: as §1
[20] = system: Enterococcus faecalis; experiment: Antibacterial activity against Enterococcus faecalis ATCC 49533 measured after overnight incubation by broth double-dilution method; summary of the method: as §2
[21] = system: Staphylococcus aureus; experiment: Antibacterial activity against methicillin-resistant Staphylococcus aureus S24 measured after overnight incubation by broth double-dilution method; summary of the method: as §1
[22] = system: Staphylococcus aureus; experiment: Antibacterial activity against methicillin-resistant Staphylococcus aureus USA600 measured after overnight incubation by broth double-dilution method; summary of the method: as §1
[23] = system: Staphylococcus aureus; experiment: Antibacterial activity against methicillin-sensitive Staphylococcus aureus ATCC 25923 measured after overnight incubation by broth double-dilution method; summary of the method: as §1
[24] = system: Staphylococcus aureus; experiment: Antibacterial activity against methicillin-resistant Staphylococcus aureus NRS4 measured after overnight incubation by broth double-dilution method; summary of the method: as §1
[25] = system: Enterococcus; experiment: Antibacterial activity against Vancomycin-resistant Enterococcus measured after overnight incubation by broth double-dilution method; summary of the method: as §1
[26] = system: Staphylococcus aureus; experiment: Antibacterial activity against methicillin-resistant Staphylococcus aureus C19 measured after overnight incubation by broth double-dilution method; summary of the method: as §1
[27] = system: Staphylococcus aureus; experiment: Antibacterial activity against methicillin-resistant Staphylococcus aureus 2 measured after overnight incubation by broth double-dilution method; summary of the method: as §1
[28] = system: Listeria monocytogenes; experiment: Antibacterial activity against Listeria monocytogenes ATCC 19115 measured after overnight incubation by broth double-dilution method; summary of the method: as §2
[29] = system: Staphylococcus aureus; experiment: Antibacterial activity against methicillin-resistant Staphylococcus aureus 1 measured after overnight incubation by broth double-dilution method; summary of the method: as §1
[30] = system: Staphylococcus aureus; experiment: Antibacterial activity against methicillin-resistant Staphylococcus aureus BRS3 measured after overnight incubation by broth double-dilution method; summary of the method: as §1
[31] = system: Staphylococcus aureus; experiment: Antibacterial activity against methicillin-resistant Staphylococcus aureus S22 measured after overnight incubation by broth double-dilution method; summary of the method: as §1
[32] = system: Staphylococcus aureus; experiment: Antibacterial activity against methicillin-sensitive Staphylococcus aureus ATCC 29213 measured after overnight incubation by broth double-dilution method; summary of the method: as §1
[33] = system: Staphylococcus aureus; experiment: Antibacterial activity against methicillin-resistant Staphylococcus aureus ATCC 33591 measured after overnight incubation by broth double-dilution method; summary of the method: as §1
[34] = system: Staphylococcus aureus; experiment: Antibacterial activity against methicillin-resistant Staphylococcus aureus USA200 measured after overnight incubation by broth double-dilution method; summary of the method: as §1
[35] = system: Staphylococcus aureus; experiment: Antibacterial activity against methicillin-resistant Staphylococcus aureus C1 measured after overnight incubation by broth double-dilution method; summary of the method: as §1

Compound | MIC [1] [µg/mL] | MIC [2] [µg/mL] | MIC [3] [µg/mL] | MIC [4] [µg/mL] | MIC [5] [µg/mL] | MIC [6] [µg/mL] | MIC [7] [µg/mL] | MIC [8] [µg/mL] | MIC [9] [µg/mL] | MIC [10] [µg/mL] | MIC [11] [µg/mL] | MIC [12] [µg/mL] | MIC [13] [µg/mL] | MIC [14] [µg/mL] | MIC [15] [µg/mL] | MIC [16] [µg/mL] | MIC [17] [µg/mL] | MIC [18] [µg/mL] | MIC [19] [µg/mL] | MIC [20] [µg/mL] | further results
O=c1c2ccccc2sn1CCCc1ccccc1 | 2 (≈ 7.42 µM) | 2 (≈ 7.42 µM) | 15.6 (≈ 57.9 µM) | 2 (≈ 7.42 µM) | 3.9 (≈ 14.5 µM) | 2 (≈ 7.42 µM) | 2 (≈ 7.42 µM) | 2 (≈ 7.42 µM) | ≤ 0.25 | 2 (≈ 7.42 µM) | 3.9 (≈ 14.5 µM) | 2 (≈ 7.42 µM) | 3.9 (≈ 14.5 µM) | 15.6 (≈ 57.9 µM) | 2 (≈ 7.42 µM) | 2 (≈ 7.42 µM) | 0.5 (≈ 1.86 µM) | 3.9 (≈ 14.5 µM) | 2 (≈ 7.42 µM) | > 125 | MIC [21]: 2 µg/mL (≈ 7.42 µM); MIC [22]: 3.9 µg/mL (≈ 14.5 µM); MIC [23]: 2 µg/mL (≈ 7.42 µM); MIC [24]: 2 µg/mL (≈ 7.42 µM); MIC [25]: 0.5 µg/mL (≈ 1.86 µM); MIC [26]: 2 µg/mL (≈ 7.42 µM); MIC [27]: 2 µg/mL (≈ 7.42 µM); MIC [28]: 2 µg/mL (≈ 7.42 µM); MIC [29]: 0.5 µg/mL (≈ 1.86 µM); MIC [30]: 3.9 µg/mL (≈ 14.5 µM); MIC [31]: 3.9 µg/mL (≈ 14.5 µM); MIC [32]: 2 µg/mL (≈ 7.42 µM); MIC [33]: 1 µg/mL (≈ 3.71 µM); MIC [34]: 3.9 µg/mL (≈ 14.5 µM); MIC [35]: 2 µg/mL (≈ 7.42 µM)
O=c1c2ccccc2sn1C1CCCCCCC1 | 7.8 (≈ 29.8 µM) | 2 (≈ 7.65 µM) | 15.6 (≈ 59.7 µM) | 3.9 (≈ 14.9 µM) | 2 (≈ 7.65 µM) | 3.9 (≈ 14.9 µM) | 3.9 (≈ 14.9 µM) | 2 (≈ 7.65 µM) | 1 (≈ 3.83 µM) | 2 (≈ 7.65 µM) | 2 (≈ 7.65 µM) | 3.9 (≈ 14.9 µM) | 3.9 (≈ 14.9 µM) | 15.6 (≈ 59.7 µM) | 2 (≈ 7.65 µM) | 7.8 (≈ 29.8 µM) | 1 (≈ 3.83 µM) | 3.9 (≈ 14.9 µM) | 2 (≈ 7.65 µM) | 15.6 (≈ 59.7 µM) | MIC [21]: 3.9 µg/mL (≈ 14.9 µM); MIC [22]: 7.8 µg/mL (≈ 29.8 µM); MIC [23]: > 125 µg/mL; MIC [24]: 0.5 µg/mL (≈ 1.91 µM); MIC [25]: 1 µg/mL (≈ 3.83 µM); MIC [26]: 2 µg/mL (≈ 7.65 µM); MIC [27]: 3.9 µg/mL (≈ 14.9 µM); MIC [28]: > 125 µg/mL; MIC [29]: 3.9 µg/mL (≈ 14.9 µM); MIC [30]: 3.9 µg/mL (≈ 14.9 µM); MIC [31]: 7.8 µg/mL (≈ 29.8 µM); MIC [32]: 2 µg/mL (≈ 7.65 µM); MIC [33]: > 125 µg/mL; MIC [34]: 7.8 µg/mL (≈ 29.8 µM); MIC [35]: 3.9 µg/mL (≈ 14.9 µM)
O=c1c2ccccc2sn1-c1ccc(Cl)cc1 | 2 (≈ 7.64 µM) | 1 (≈ 3.82 µM) | 62.5 (≈ 239 µM) | 1 (≈ 3.82 µM) | 3.9 (≈ 14.9 µM) | 1 (≈ 3.82 µM) | 1 (≈ 3.82 µM) | 2 (≈ 7.64 µM) | ≤ 0.25 | 2 (≈ 7.64 µM) | 3.9 (≈ 14.9 µM) | 1 (≈ 3.82 µM) | 3.9 (≈ 14.9 µM) | 31.3 (≈ 120 µM) | 3.9 (≈ 14.9 µM) | 3.9 (≈ 14.9 µM) | 2 (≈ 7.64 µM) | 3.9 (≈ 14.9 µM) | 3.9 (≈ 14.9 µM) | > 125 | MIC [21]: 1 µg/mL (≈ 3.82 µM); MIC [22]: 2 µg/mL (≈ 7.64 µM); MIC [23]: 2 µg/mL (≈ 7.64 µM); MIC [24]: 3.9 µg/mL (≈ 14.9 µM); MIC [25]: 0.5 µg/mL (≈ 1.91 µM); MIC [26]: 1 µg/mL (≈ 3.82 µM); MIC [27]: 1 µg/mL (≈ 3.82 µM); MIC [28]: 1 µg/mL (≈ 3.82 µM); MIC [29]: 1 µg/mL (≈ 3.82 µM); MIC [30]: 3.9 µg/mL (≈ 14.9 µM); MIC [31]: 2 µg/mL (≈ 7.64 µM); MIC [32]: 2 µg/mL (≈ 7.64 µM); MIC [33]: 1 µg/mL (≈ 3.82 µM); MIC [34]: 2 µg/mL (≈ 7.64 µM); MIC [35]: 2 µg/mL (≈ 7.64 µM)
Cc1cc(C)cc(-n2sc3ccccc3c2=O)c1 | 3.9 (≈ 15.3 µM) | 3.9 (≈ 15.3 µM) | 15.6 (≈ 61.1 µM) | 3.9 (≈ 15.3 µM) | 7.8 (≈ 30.5 µM) | 3.9 (≈ 15.3 µM) | 3.9 (≈ 15.3 µM) | 7.8 (≈ 30.5 µM) | ≤ 0.25 | 7.8 (≈ 30.5 µM) | 15.6 (≈ 61.1 µM) | 3.9 (≈ 15.3 µM) | 7.8 (≈ 30.5 µM) | 15.6 (≈ 61.1 µM) | 7.8 (≈ 30.5 µM) | 7.8 (≈ 30.5 µM) | 7.8 (≈ 30.5 µM) | 3.9 (≈ 15.3 µM) | 7.8 (≈ 30.5 µM) | 15.6 (≈ 61.1 µM) | MIC [21]: 7.8 µg/mL (≈ 30.5 µM); MIC [22]: 7.8 µg/mL (≈ 30.5 µM); MIC [23]: 7.8 µg/mL (≈ 30.5 µM); MIC [24]: 7.8 µg/mL (≈ 30.5 µM); MIC [25]: 3.9 µg/mL (≈ 15.3 µM); MIC [26]: 7.8 µg/mL (≈ 30.5 µM); MIC [27]: 7.8 µg/mL (≈ 30.5 µM); MIC [28]: 7.8 µg/mL (≈ 30.5 µM); MIC [29]: 7.8 µg/mL (≈ 30.5 µM); MIC [30]: 7.8 µg/mL (≈ 30.5 µM); MIC [31]: 3.9 µg/mL (≈ 15.3 µM); MIC [32]: 3.9 µg/mL (≈ 15.3 µM); MIC [33]: 1 µg/mL (≈ 3.92 µM); MIC [34]: 7.8 µg/mL (≈ 30.5 µM); MIC [35]: 3.9 µg/mL (≈ 15.3 µM)
